Measured values as given in ChEMBL document CHEMBL5705898 (Proc Natl Acad Sci U S A, 2014).

Tests used:
[1] = biological target: Substance-P receptor (Homo sapiens) (UniProt P25103); experiment: Inhibition of human NK1 receptor at 10 uM relative to control
[2] = biological target: 5-hydroxytryptamine receptor 6 (Homo sapiens) (UniProt P50406); experiment: Inhibition of human 5-HT6 receptor at 10 uM relative to control
Homo sapiens [3] = organism: Homo sapiens; experiment: Inhibition of human NOP(ORL1) at 10 uM relative to control
[4] = biological target: Tyrosine-protein kinase Lyn (Homo sapiens) (UniProt P07948); experiment: Inhibition of human Lyn A kinase at 10 uM relative to control
Homo sapiens [5] = organism: Homo sapiens; experiment: Inhibition of kainate receptor (unknown origin) at 10 uM relative to control
[6] = biological target: Endothelin receptor type B (Homo sapiens) (UniProt P24530); experiment: Inhibition of human ETB receptor at 10 uM relative to control
[7] = biological target: Alpha-1B adrenergic receptor (Homo sapiens) (UniProt P35368); experiment: Inhibition of human alpha 1B receptor at 10 uM relative to control
[8] = biological target: Histamine H1 receptor (Homo sapiens) (UniProt P35367); experiment: Inhibition of human H1 receptor at 10 uM relative to control
Homo sapiens [9] = organism: Homo sapiens; experiment: Inhibition of Ca2+ channel L, verapamil site (unknown origin) at 10 uM relative to control
[10] = biological target: Mu-type opioid receptor (Homo sapiens) (UniProt P35372); experiment: Inhibition of human mu opioid receptor at 10 uM relative to control
[11] = biological target: Androgen receptor (Homo sapiens) (UniProt P10275); experiment: Inhibition of human AR at 10 uM relative to control
[12] = biological target: Sodium-dependent serotonin transporter (Homo sapiens) (UniProt P31645); experiment: Inhibition of human 5-HT transporter at 10 uM relative to control
[13] = biological target: Estrogen receptor (Homo sapiens) (UniProt P03372); experiment: Inhibition of human ERalpha at 10 uM relative to control
[14] = biological target: Vasopressin V1a receptor (Homo sapiens) (UniProt P37288); experiment: Inhibition of human V1a at 10 uM relative to control
[15] = biological target: T1, Histone-lysine N-methyltransferase SETD7 (Homo sapiens, UniProt Q8WTS6); experiment: Binding affinity to biotinylated SETD7 (unknown origin) assessed as dissociation constant in presence of SAM in flow and wash buffer by SPR analysis
T1 sequence (Q8WTS6 whole entry): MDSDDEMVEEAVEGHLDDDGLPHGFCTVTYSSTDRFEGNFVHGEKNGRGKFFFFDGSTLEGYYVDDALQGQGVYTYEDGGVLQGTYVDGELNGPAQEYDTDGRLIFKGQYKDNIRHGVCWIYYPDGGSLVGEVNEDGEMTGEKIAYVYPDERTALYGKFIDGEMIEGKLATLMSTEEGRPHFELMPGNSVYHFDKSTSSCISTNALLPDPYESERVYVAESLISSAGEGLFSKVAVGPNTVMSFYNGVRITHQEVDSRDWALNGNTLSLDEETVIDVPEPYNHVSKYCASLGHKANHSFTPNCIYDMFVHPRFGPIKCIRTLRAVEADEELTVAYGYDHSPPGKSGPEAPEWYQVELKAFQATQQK

[16] = biological target: Kappa-type opioid receptor (Homo sapiens, UniProt P41145); experiment: Inhibition of human kappa opioid receptor
[17] = biological target: Mitogen-activated protein kinase 14 (Homo sapiens) (UniProt Q16539); experiment: Inhibition of human P38alpha kinase at 10 uM relative to control
[18] = biological target: Corticotropin-releasing factor receptor 1 (Homo sapiens) (UniProt P34998); experiment: Inhibition of human CRF1 receptor at 10 uM relative to control
[19] = biological target: Gamma-aminobutyric acid receptor subunit beta-1 (Homo sapiens) (UniProt P18505); experiment: Inhibition of human GABA beta 1b at 10 uM relative to control
[20] = biological target: Melanocyte-stimulating hormone receptor (Homo sapiens) (UniProt Q01726); experiment: Inhibition of MC1 receptor (unknown origin) at 10 uM relative to control
[21] = biological target: Muscarinic acetylcholine receptor M2 (Homo sapiens) (UniProt P08172); experiment: Inhibition of human M2 receptor at 10 uM relative to control
[22] = biological target: Adenosine receptor A2a (Homo sapiens) (UniProt P29274); experiment: Inhibition of human A2A receptor at 10 uM relative to control
[23] = biological target: Interstitial collagenase (Homo sapiens) (UniProt P03956); experiment: Inhibition of human MMP-1 at 10 uM relative to control
[24] = biological target: Delta-type opioid receptor (Homo sapiens) (UniProt P41143); experiment: Inhibition of human delta 2 opioid receptor at 10 uM relative to control
[25] = biological target: T1, Histone-lysine N-methyltransferase SETD7; experiment: Inhibition of wildtype full length human SETD7 (1 to 366 residues) expressed in Escherichia coli BL21 (DE3) V2R-pRARE using biotinylated H3 (1-25) peptide as substrate incubated for 1 hrs in presence of 3H-SAM by radioactivity based assay
[26] = biological target: MAO-A (Amine oxidase [flavin-containing] A) (Homo sapiens, UniProt P21397); experiment: Inhibition of MAO-A (unknown origin) at 10 uM relative to control
[27] = biological target: Tyrosine-protein kinase ABL1 (Homo sapiens) (UniProt P00519); experiment: Inhibition of human Abl kinase at 10 uM relative to control
[28] = biological target: Somatostatin receptor type 1 (Homo sapiens) (UniProt P30872); experiment: Inhibition of human sst1 at 10 uM relative to control
[29] = biological target: Sodium-dependent dopamine transporter (Homo sapiens) (UniProt Q01959); experiment: Inhibition of human dopamine transporter at 10 uM relative to control
[30] = biological target: Apelin receptor (Homo sapiens) (UniProt P35414); experiment: Inhibition of human APJ at 10 uM relative to control
[31] = biological target: Prostaglandin G/H synthase 2 (Homo sapiens) (UniProt P35354); experiment: Inhibition of human COX2 at 10 uM relative to control
[32] = biological target: 3',5'-cyclic-AMP phosphodiesterase 4D (Homo sapiens) (UniProt Q08499); experiment: Inhibition of human PDE4D2 at 10 uM relative to control
Caspase-3 (Homo sapiens) = Caspase-3 (Homo sapiens) (UniProt P42574); experiment: Inhibition of human caspase-3 at 10 uM relative to control
[33] = biological target: Peroxisome proliferator-activated receptor gamma (Homo sapiens) (UniProt P37231); experiment: Inhibition of human PPARgamma at 10 uM relative to control
[34] = Inhibition of SETD7 H252W mutant (unknown origin) using biotinylated H3 (1-25) peptide as substrate incubated for 1 hrs in presence of 3H-SAM by radioactivity based assay; set-up: species or system Homo sapiens
How it was run: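 Scintillation proximity assay on recombinant E. coli-expressed human SETD7(1–366) mutant forms. Read-out was incorporation of the ³H-methyl group from ³H-SAM into histone H3(1–25) peptide, with 2 µM SAM, 2 µM H3(1–25) and 2 nM enzyme. IC50 is given as the mean ± SD of triplicate runs.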

[35] = biological target: Type-2 angiotensin II receptor (Homo sapiens) (UniProt P50052); experiment: Inhibition of human AT2 receptor at 10 uM relative to control
[36] = Stability of compound in cell media by MS-LC analysis; assay type: physicochemical

Androgen receptor (Homo sapiens), sequence (P10275 whole entry): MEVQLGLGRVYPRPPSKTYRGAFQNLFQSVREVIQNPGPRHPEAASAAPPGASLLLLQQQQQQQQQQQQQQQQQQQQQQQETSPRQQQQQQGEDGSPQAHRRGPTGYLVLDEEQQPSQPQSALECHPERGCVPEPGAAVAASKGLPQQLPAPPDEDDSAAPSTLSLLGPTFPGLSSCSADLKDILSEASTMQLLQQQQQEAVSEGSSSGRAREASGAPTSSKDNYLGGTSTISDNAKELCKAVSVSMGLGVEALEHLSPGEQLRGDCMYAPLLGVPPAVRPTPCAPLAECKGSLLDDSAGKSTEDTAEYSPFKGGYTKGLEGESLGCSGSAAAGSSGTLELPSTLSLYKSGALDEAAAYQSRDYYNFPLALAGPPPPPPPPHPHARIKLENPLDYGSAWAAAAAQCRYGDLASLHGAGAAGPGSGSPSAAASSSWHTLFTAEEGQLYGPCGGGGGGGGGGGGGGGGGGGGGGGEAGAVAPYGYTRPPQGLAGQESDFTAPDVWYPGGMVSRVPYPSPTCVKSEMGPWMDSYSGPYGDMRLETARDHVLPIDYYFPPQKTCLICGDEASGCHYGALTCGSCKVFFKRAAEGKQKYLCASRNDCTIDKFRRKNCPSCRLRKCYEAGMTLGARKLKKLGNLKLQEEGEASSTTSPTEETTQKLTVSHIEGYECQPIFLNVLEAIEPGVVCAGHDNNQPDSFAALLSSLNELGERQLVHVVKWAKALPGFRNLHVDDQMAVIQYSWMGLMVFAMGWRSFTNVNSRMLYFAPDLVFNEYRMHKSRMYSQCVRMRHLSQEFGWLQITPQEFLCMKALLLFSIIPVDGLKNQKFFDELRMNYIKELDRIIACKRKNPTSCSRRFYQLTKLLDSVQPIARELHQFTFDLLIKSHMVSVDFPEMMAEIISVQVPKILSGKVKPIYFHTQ
Melanocyte-stimulating hormone receptor (Homo sapiens), sequence (Q01726 whole entry, looked up): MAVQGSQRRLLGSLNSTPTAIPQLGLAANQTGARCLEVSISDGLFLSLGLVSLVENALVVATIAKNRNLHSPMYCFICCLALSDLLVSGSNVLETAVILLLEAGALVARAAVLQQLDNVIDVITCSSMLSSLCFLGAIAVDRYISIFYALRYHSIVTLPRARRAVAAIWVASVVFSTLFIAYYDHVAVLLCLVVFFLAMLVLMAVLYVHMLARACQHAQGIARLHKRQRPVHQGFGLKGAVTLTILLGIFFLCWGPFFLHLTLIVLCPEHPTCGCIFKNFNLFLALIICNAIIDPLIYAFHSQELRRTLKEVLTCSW
MAO-A (Amine oxidase [flavin-containing] A), sequence (P21397 whole entry): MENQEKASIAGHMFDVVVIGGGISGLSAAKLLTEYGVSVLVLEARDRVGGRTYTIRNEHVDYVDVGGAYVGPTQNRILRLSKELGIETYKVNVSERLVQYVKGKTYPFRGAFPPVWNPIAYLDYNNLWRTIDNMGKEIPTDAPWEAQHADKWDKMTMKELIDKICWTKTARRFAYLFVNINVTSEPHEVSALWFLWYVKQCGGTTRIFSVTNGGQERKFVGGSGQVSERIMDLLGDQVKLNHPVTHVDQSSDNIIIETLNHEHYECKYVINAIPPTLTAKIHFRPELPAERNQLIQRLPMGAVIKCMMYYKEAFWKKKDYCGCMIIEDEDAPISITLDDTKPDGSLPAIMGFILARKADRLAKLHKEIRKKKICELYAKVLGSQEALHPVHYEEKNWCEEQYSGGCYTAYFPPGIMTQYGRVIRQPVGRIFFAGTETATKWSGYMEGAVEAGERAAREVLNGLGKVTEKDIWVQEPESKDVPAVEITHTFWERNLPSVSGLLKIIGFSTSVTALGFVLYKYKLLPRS
Caspase-3 (Homo sapiens), sequence (P42574 29-175 limits assumed): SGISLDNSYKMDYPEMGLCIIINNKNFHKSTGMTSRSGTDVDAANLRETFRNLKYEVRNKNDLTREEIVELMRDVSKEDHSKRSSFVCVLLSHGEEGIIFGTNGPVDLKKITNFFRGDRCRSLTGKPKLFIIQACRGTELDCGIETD
Caspase-3 (Homo sapiens), sequence (P42574 176-277 limits assumed): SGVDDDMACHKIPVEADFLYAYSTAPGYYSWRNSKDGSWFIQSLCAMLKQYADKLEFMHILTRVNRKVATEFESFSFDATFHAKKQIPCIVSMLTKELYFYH
Estrogen receptor (Homo sapiens), sequence (P03372 whole entry): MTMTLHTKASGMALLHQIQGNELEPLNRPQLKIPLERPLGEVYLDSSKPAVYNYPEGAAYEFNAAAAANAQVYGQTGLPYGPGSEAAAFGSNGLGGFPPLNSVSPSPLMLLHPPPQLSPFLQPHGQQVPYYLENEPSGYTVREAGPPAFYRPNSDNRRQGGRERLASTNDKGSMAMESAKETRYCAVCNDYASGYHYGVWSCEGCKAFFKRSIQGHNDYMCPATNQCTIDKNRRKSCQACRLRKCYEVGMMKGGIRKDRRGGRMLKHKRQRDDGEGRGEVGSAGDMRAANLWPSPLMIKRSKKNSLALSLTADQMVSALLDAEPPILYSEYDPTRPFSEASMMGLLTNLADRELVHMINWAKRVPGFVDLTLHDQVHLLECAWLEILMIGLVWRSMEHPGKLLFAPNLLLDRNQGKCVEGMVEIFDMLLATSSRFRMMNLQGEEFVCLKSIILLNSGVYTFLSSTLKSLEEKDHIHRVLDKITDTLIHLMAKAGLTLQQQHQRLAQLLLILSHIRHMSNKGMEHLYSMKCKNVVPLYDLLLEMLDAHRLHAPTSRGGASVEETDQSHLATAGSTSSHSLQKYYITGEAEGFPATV
Tyrosine-protein kinase ABL1 (Homo sapiens), sequence (P00519 whole entry): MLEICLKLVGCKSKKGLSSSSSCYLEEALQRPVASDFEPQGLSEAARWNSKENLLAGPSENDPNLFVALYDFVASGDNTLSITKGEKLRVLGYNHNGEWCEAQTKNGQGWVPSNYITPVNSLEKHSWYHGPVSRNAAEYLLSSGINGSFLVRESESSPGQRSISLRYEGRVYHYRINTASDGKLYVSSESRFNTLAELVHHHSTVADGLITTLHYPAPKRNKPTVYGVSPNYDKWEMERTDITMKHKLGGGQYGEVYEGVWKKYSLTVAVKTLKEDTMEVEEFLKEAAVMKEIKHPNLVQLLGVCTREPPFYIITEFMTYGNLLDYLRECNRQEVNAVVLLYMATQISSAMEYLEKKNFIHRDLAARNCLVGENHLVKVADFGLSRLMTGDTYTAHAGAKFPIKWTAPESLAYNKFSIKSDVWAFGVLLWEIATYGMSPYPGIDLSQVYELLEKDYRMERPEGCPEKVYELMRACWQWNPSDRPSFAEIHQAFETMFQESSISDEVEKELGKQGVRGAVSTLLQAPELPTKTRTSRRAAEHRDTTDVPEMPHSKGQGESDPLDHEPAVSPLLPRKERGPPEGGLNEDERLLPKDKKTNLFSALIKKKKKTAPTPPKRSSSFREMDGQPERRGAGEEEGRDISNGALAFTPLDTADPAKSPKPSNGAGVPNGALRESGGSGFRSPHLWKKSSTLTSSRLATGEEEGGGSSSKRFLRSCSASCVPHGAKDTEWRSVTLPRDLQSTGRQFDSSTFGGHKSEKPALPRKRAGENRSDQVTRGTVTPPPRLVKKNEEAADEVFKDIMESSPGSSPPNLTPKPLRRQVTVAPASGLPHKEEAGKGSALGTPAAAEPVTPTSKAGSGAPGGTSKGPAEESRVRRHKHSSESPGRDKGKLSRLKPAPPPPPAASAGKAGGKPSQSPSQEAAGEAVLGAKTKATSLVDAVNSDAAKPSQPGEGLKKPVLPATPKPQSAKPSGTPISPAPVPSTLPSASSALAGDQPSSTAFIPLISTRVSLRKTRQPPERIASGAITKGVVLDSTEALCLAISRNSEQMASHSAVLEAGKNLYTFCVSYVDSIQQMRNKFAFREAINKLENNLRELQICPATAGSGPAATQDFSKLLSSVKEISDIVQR
Histamine H1 receptor (Homo sapiens), sequence (P35367 whole entry): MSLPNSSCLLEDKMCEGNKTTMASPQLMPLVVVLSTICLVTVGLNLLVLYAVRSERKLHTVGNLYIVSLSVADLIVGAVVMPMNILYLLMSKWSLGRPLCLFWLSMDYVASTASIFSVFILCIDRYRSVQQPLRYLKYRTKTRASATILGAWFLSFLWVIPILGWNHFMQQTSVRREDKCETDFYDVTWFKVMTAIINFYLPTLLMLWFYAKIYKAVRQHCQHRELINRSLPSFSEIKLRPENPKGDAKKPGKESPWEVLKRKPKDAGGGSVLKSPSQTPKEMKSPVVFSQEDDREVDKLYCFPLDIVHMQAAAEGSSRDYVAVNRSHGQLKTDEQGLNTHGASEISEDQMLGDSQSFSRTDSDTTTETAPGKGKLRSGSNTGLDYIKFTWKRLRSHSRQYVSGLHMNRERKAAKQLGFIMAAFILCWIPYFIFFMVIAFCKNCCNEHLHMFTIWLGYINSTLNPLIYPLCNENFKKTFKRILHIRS
Muscarinic acetylcholine receptor M2 (Homo sapiens), sequence (P08172 whole entry): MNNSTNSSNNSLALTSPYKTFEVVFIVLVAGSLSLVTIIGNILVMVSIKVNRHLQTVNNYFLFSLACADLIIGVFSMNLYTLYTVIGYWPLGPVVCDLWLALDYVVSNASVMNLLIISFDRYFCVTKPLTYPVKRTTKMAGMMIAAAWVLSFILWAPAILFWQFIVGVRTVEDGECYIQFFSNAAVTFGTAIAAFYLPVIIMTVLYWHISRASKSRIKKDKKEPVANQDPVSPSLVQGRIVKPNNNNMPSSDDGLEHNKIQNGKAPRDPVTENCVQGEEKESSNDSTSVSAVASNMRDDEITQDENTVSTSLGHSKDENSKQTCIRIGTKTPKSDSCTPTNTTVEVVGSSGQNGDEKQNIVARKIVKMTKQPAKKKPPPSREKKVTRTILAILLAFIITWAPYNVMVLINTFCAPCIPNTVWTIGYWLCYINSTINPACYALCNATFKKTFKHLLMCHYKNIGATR

With `O=C([C@@H](Cc1cccc(C(F)(F)F)c1)NS(=O)(=O)c1cc(F)c2c(c1)CCNC2)N1CCCC1` the inhibition [1] was 43%, the inhibition [2] was -8% and the inhibition (Homo sapiens [3]) was 11%. It also gave an inhibition [4] of 14%, an inhibition (Homo sapiens [5]) of -3% and an inhibition [6] of 12%. The inhibition [7] was 29%, the inhibition [8] was 10% and the inhibition (Homo sapiens [9]) was 18%. The inhibition [10] was 47%, the inhibition [11] was 1% and the inhibition [12] was 9%. It also gave an inhibition [13] of -5%, an inhibition [14] of 8% and a Kd [15] of 4.2 nM. For the same compound, the IC50 [16] was 3.8 µM, the inhibition [17] was -6% and the inhibition [18] was -7%. For the same compound, the inhibition [19] was 5%, the inhibition [20] was 16% and the inhibition [21] was 3%. The inhibition [22] was 18%, the inhibition [23] was 1% and the inhibition [24] was 47%. For the same compound, the IC50 [25] was 2 nM, the inhibition at 10 µM [26] was 6% and the inhibition [27] was 15%. The inhibition [28] was 5%, the inhibition [29] was 2% and the inhibition [30] was -5%. The inhibition [31] was -8%, the inhibition [32] was 1% and the inhibition (Caspase-3 (Homo sapiens)) was 2%. For the same compound, the inhibition [33] was 7%, the IC50 [34] was 2630 nM and the inhibition [35] was 12%. The Stability [36] was “Stable”.
